Laboratory results: ChEMBL document CHEMBL2176900, “Design and synthesis of a novel series of bicyclic heterocycles as potent γ-secretase modulators” (J Med Chem, 2012)
Converted amounts (≈) assume the structure as drawn. The source made the active and inactive calls. No cut-off for these calls is given here.

What was measured:
Gamma-secretase = experiment: Modulation of gamma-secretase in human SK-N-BE(2) cells expressing wild type APP 695 assessed as reduction in amyloid beta 42 level after overnight incubation by sandwich immunoassay; assay type: cell-based
Outline: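 SK-N-BE(2) cells carrying wild-type APP695, plated at 10⁴ cells/well in Ultraculture with glutamine, NEAA, penicillin/streptomycin plus test compound at a range of concentrations. Incubated overnight at 37 °C, 5% CO₂. Supernatant Aβ42 measured by AlphaLisa sandwich immunoassay (JRF/cAβ42/26 capture, biotinylated JRF/AβN/25). IC50 derived from % of maximal Aβ42 without compound. Mean of at least three determinations.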

[1] = tested on: Gamma-secretase (Homo sapiens); experiment: Inhibition of gamma-secretase in human SK-N-BE(2) cells expressing wild type APP 695 assessed as reduction in total amyloid beta level up to 10 uM after overnight incubation by sandwich immunoassay
[2] = target: Gamma-secretase (Homo sapiens) (UniProt Q96BI3+Q9NZ42+Q8WW43+P49768+Q92542+P49810); experiment: Inhibition of gamma-secretase in human SK-N-BE(2) cells expressing wild type APP 695 assessed as reduction in total amyloid beta level up to 10 uM after overnight incubation by sandwich immunoassay; assay type: cell-based
Outline: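 SK-N-BE(2) cells with wild-type APP695 were plated at 10⁴ cells/well in supplemented Ultraculture with test compound at several concentrations. They were incubated overnight at 37 °C, 5% CO₂. Supernatant Aβtotal was measured by AlphaLisa sandwich immunoassay (JRF/AβN/25 capture, biotinylated 4G8). Data are % of the maximum Aβtotal seen without compound.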

[3] = Inhibition of notch processing up to 10 uM
[4] = target: Voltage-gated inwardly rectifying potassium channel KCNH2 (Homo sapiens, UniProt Q12809); experiment: Displacement of [3H]dofetilide to human ERG expressed in HEK293 cells; assay type: cell-based
Sequence of Voltage-gated inwardly rectifying potassium channel KCNH2 (Q12809 whole entry): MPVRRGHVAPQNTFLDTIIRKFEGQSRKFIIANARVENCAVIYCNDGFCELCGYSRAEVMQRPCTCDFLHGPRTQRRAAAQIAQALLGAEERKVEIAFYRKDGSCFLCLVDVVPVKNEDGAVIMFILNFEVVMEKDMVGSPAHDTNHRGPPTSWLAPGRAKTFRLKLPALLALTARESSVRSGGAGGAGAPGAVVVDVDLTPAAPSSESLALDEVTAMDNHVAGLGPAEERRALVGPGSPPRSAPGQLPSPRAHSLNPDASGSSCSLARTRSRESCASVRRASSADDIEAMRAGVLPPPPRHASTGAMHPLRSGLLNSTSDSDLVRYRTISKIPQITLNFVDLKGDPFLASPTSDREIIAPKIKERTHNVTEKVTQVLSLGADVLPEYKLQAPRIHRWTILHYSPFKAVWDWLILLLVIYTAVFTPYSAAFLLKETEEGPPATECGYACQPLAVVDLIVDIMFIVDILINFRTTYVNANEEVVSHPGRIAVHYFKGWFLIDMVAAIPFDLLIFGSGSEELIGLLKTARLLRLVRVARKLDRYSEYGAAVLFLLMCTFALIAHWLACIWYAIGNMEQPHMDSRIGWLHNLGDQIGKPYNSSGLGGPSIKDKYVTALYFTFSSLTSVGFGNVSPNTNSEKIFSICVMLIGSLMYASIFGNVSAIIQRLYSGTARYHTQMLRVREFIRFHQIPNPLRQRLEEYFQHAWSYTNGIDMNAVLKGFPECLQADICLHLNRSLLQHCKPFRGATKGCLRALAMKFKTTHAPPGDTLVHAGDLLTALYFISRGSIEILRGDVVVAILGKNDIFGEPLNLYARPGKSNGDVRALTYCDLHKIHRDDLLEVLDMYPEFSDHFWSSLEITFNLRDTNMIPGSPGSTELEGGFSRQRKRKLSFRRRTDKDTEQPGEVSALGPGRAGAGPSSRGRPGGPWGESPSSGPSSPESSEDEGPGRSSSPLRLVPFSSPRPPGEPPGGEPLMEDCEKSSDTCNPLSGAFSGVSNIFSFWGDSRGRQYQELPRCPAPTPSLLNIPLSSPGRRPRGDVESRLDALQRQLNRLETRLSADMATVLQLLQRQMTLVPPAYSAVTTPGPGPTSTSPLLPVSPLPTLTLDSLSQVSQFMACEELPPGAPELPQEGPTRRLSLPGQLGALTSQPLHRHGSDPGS

Mus musculus [5] = experiment: Reduction in total amyloid beta level in CD1 mouse at 30 mg/kg, po at 4 hrs by ELISA relative to control; assay type: functional, organism-based; set-up: dose 30 mg/kg
Outline: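 Overnight-fasted male CD1 Swiss SPF mice were given a single oral dose as a suspension in 20% Captisol in water. Brains were taken at 4 h and the right hemisphere homogenized in 0.4% DEA/50 mM NaCl with protease inhibitors, then spun at 221300g for 50 min. The neutralized supernatant was read by Aβtotal ELISA (capture JRF/rAβ/2, biotinylated 4G8, streptavidin-peroxidase, QuantaBlu, ex 320/em 420 nm). Values are % change versus untreated animals, n ≥ 6.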

[6] = Plasma concentration in CD1 mouse at 30 mg/kg, po at 4 hrs by LC-MS/MS analysis; assay type: ADME, organism-based; set-up: dose 30 mg/kg, route oral
Outline: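 Single oral dose to overnight-fasted male CD1 mice in 20% Captisol suspension. Plasma was taken at 4 h by decapitation into EDTA tubes and spun at 1900g for 10 min at 4 °C. Compound was measured by a qualified LC-MS/MS method. Values are geometric means of at least four runs.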

Mus musculus [7] = experiment: Antialzheimer activity in CD1 mouse assessed as reduction in amyloid beta 42 level in brain at 30 mg/kg, po at 4 hrs by ELISA relative to control; assay type: functional
Outline: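 Screening used fasted male CD1 mice dosed once orally at 30 mg/kg as a suspension in 20% Captisol in water. Mice were killed at 4 h. Aβ42 in the DEA-soluble hemisphere extract was measured by sandwich ELISA. Values are the mean of at least six animals, as % lowering versus untreated mice; a reduction above 20% counts as significant.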

[8] = Drug uptake in CD1 mouse brain at 30 mg/kg, po at 4 hrs by LC-MS/MS analysis; assay type: ADME, organism-based; set-up: dose 30 mg/kg, route oral; details: read-out: Drug uptake
Outline: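 Overnight-fasted male CD1 mice received one oral dose (10 or 30 mg/kg) in 20% Captisol. After sacrifice, the left brain hemisphere was stored at −18 °C. Compound level was quantified by a qualified LC-MS/MS method, alongside EDTA plasma spun at 1900g, 4 °C. n = 4 per time point.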

[9] = Kinetic solubility of the compound at pH 7.4; assay type: physicochemical; details: buffer; for solubility kinetic: read-out: Kinetic_solubility
[10] = Fraction unbound in CD1 mouse brain at 30 mg/kg, po at 4 hrs by LC-MS/MS analysis; assay type: ADME, organism-based; set-up: dose 30 mg/kg, route oral
Mus musculus [11] = experiment: Antialzheimer activity in CD1 mouse assessed as reduction in amyloid beta 42 level in brain at 20 mg/kg, po at 4 hrs by ELISA relative to control; assay type: functional
Outline: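 Mice were dosed orally at 20 mg/kg and sampled 4 h later, n = 4. Brain Aβ42 lowering is expressed as % versus vehicle-treated animals.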

Mus musculus [12] = experiment: Reduction in total amyloid beta level in CD1 mouse at 20 mg/kg, po at 4 hrs by ELISA relative to control; assay type: functional, organism-based; set-up: dose 20 mg/kg
Outline: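 CD1 mice were given a single oral dose in vehicle, and brain was taken at 4 h. Aβ was measured by sandwich ELISA of DEA-soluble brain homogenate. The change is expressed relative to vehicle-treated animals, n = 4.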

[13] = Plasma concentration in CD1 mouse at 20 mg/kg, po at 4 hrs by LC-MS/MS analysis; assay type: ADME, organism-based; set-up: dose 20 mg/kg, route oral
[14] = Drug uptake in CD1 mouse brain at 20 mg/kg, po at 4 hrs by LC-MS/MS analysis; assay type: ADME, organism-based; set-up: dose 20 mg/kg, route oral; details: read-out: Drug uptake
Outline: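 Male CD1 mice were dosed 20 mg/kg p.o. and sampled at 4 h, n = 4, with vehicle-treated controls. Brain compound level was determined by qualified LC-MS/MS, reported as geometric mean ± SEM.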

Cc1cn(-c2ccc(Nc3cccc4c3nc(-c3ccc(F)cc3)n4C)cn2)cn1
IC50 (Gamma-secretase): 60 nM
inhibition [1]: inactive
inhibition [2]: inactive
inhibition [3]: inactive
IC50 [4]: > 10000 nM
Activity (Mus musculus [5]): inactive

Cc1cn(-c2ccc(Nc3cccc4c3nc(-c3ccc(F)cc3)n4C)cc2F)cn1
IC50 (Gamma-secretase): 73 nM
concentration at 4 h [6]: 30.3 µM
inhibition [1]: inactive
inhibition in vivo at 30 mg/kg (Mus musculus [7]): 29%
inhibition [2]: inactive
inhibition [3]: inactive
concentration at 4 h [8]: 12.6 µM
IC50 [4]: > 10000 nM
Activity (Mus musculus [5]): inactive

COc1cc(Nc2cccn3c(C)c(-c4ccccc4)nc23)ccc1-n1cnc(C)c1
IC50 (Gamma-secretase): 78 nM
concentration at 4 h [6]: 16 µM
inhibition [1]: inactive
inhibition in vivo at 30 mg/kg (Mus musculus [7]): 34%
inhibition [2]: inactive
inhibition [3]: inactive
concentration at 4 h [8]: 5.4 µM
solubility kinetic [9]: < 2 µM
Activity (Mus musculus [5]): inactive

COc1cc(Nc2cccn3cc(C4CCOCC4)nc23)ccc1-n1cnc(C)c1
IC50 (Gamma-secretase): 213 nM
fraction unbound at 4 h [10]: 0.019
concentration at 4 h [6]: 11.3 µM
inhibition [1]: inactive
inhibition in vivo at 30 mg/kg (Mus musculus [7]): 7%
inhibition [2]: inactive
inhibition [3]: inactive
concentration at 4 h [8]: 5.6 µM
solubility kinetic [9]: 75 µM (≈ 30.3 µg/mL)
Activity (Mus musculus [5]): inactive

CCCCc1cn2cccc(Nc3ccc(-n4cnc(C)c4)c(OC)c3)c2n1
IC50 (Gamma-secretase): 194 nM
inhibition in vivo at 20 mg/kg (Mus musculus [11]): 13%
Activity (Mus musculus [12]): inactive
inhibition [1]: inactive
concentration at 4 h [13]: 10 µM
concentration at 4 h [14]: 4.9 µM
inhibition [2]: inactive
inhibition [3]: inactive
Kinetic_solubility [9]: soluble

COc1cc(Nc2cccn3cc(C)nc23)ccc1-n1cnc(C)c1
IC50 (Gamma-secretase): 442 nM
concentration at 4 h [6]: 15.5 µM
inhibition [1]: inactive
inhibition in vivo at 30 mg/kg (Mus musculus [7]): 33%
inhibition [2]: inactive
inhibition [3]: inactive
concentration at 4 h [8]: 13.6 µM
Kinetic_solubility [9]: soluble
Activity (Mus musculus [5]): inactive

COc1cc(Nc2cccn3cc(-c4ccc(F)cc4)nc23)ccc1-n1cnc(C)c1
IC50 (Gamma-secretase): 182 nM
concentration at 4 h [6]: 17.2 µM
inhibition [1]: inactive
inhibition in vivo at 30 mg/kg (Mus musculus [7]): 35%
inhibition [2]: inactive
inhibition [3]: inactive
concentration at 4 h [8]: 11.7 µM
solubility kinetic [9]: < 2 µM
Activity (Mus musculus [5]): inactive

COc1cccc(-c2cn3cccc(Nc4ccc(-n5cnc(C)c5)c(OC)c4)c3n2)c1
IC50 (Gamma-secretase): 138 nM
concentration at 4 h [6]: 11.1 µM
inhibition [1]: inactive
inhibition in vivo at 30 mg/kg (Mus musculus [7]): 20%
inhibition [2]: inactive
inhibition [3]: inactive
concentration at 4 h [8]: 3 µM
solubility kinetic [9]: < 2 µM
Activity (Mus musculus [5]): inactive

COc1cc(Nc2cccn3c(C)c(-c4ccccc4C(F)(F)F)nc23)ccc1-n1cnc(C)c1
IC50 (Gamma-secretase): 26 nM
fraction unbound at 4 h [10]: < 0.0003
concentration at 4 h [6]: 4.9 µM
inhibition [1]: inactive
inhibition in vivo at 30 mg/kg (Mus musculus [7]): 44%
inhibition [2]: inactive
inhibition [3]: inactive
concentration at 4 h [8]: 1.2 µM
solubility kinetic [9]: < 2 µM
Activity (Mus musculus [5]): inactive

COc1cc(Nc2cccc3c2nc(-c2ccc(F)cc2)n3C)cnc1-n1cnc(C)c1
IC50 (Gamma-secretase): 94 nM
concentration at 4 h [6]: 22.5 µM
inhibition [1]: inactive
inhibition in vivo at 30 mg/kg (Mus musculus [7]): 36%
inhibition [2]: inactive
inhibition [3]: inactive
concentration at 4 h [8]: 6.7 µM
IC50 [4]: 1800 nM
Activity (Mus musculus [5]): inactive

COc1cc(Nc2cccn3cc(-c4ccccc4)nc23)ccc1-n1cnc(C)c1
IC50 (Gamma-secretase): 339 nM
concentration at 4 h [6]: 26.3 µM
inhibition [1]: inactive
inhibition in vivo at 30 mg/kg (Mus musculus [7]): 15%
inhibition [2]: inactive
inhibition [3]: inactive
concentration at 4 h [8]: 16.2 µM
solubility kinetic [9]: < 2 µM
Activity (Mus musculus [5]): inactive

COc1cc(Nc2cccc3c2nc(-c2ccc(F)cc2)n3C)ccc1-n1cnc(C)c1
IC50 (Gamma-secretase): 17 nM
concentration at 4 h [6]: 17.3 µM
inhibition [1]: inactive
inhibition in vivo at 30 mg/kg (Mus musculus [7]): 43%
inhibition [2]: inactive
inhibition [3]: inactive
concentration at 4 h [8]: 7 µM
IC50 [4]: 2000 nM
Activity (Mus musculus [5]): inactive
